Assay outcomes from PubChem BioAssay.
CDK5 p35 inh: inhibitors of human CDK5/p35 kinase, primary screen, biochemical, single concentration | inhibition, % at 10 µM | Recombinant CDK5/p35, ADP-Glo luminescence, 60 min | Cyclin-dependent kinase 5 (Homo sapiens) + Cyclin-dependent kinase 5 activator 1 (Homo … | 330,000 tested, 0.01% active | AID 488839, 2010;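 active = highest replicate inhibition of at least 50% and at least 75% of replicates reaching 50%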
Target sequence (Q00535 whole entry, looked up): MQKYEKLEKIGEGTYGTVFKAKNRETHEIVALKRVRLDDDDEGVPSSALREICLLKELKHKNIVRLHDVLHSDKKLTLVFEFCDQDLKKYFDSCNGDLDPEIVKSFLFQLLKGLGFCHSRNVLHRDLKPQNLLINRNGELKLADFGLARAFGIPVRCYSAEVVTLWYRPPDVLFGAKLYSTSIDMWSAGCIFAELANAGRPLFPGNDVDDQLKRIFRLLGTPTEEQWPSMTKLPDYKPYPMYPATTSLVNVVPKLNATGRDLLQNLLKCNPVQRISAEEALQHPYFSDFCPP
Target sequence (Q15078 whole entry, looked up): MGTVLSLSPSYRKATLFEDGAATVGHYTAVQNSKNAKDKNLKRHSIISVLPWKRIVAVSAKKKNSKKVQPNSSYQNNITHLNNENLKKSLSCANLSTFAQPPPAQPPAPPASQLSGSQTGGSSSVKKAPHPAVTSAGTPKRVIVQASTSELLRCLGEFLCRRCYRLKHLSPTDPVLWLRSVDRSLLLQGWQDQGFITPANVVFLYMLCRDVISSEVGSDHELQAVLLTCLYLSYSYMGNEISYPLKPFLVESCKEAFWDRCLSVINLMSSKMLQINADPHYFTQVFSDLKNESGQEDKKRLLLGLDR
CAL PDZ FP-1: untagged CAL PDZ binding inhibitors, primary screen, biochemical, fluorescence polarization, HTS; Golgi-associated PDZ and coiled-coil motif-containing protein (Homo sapiens), Q9HD26; purified CAL PDZ, TMR-peptide fluorescence polarization, 1 h; inhibition, % at 24.9 µM; 300,000 tested, 0.92% active; AID 602252, 2012;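 active = mean inhibition of at least 30% with at least half of replicates also reaching 30%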
N-glyco inh: increase of ERlucT glycosylation luciferase signal, primary screen, N-linked glycosylation inhibitor project, D54 ERlucT cells, luminescence, set 2. D54 ERlucT glycosylation luciferase reporter, 24 h; percent of 100 nM tunicamycin response. reporter increase, % at 12.5 µM. 360,000 tested, 0.23% active. AID 588692, 2011;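 active = mean luciferase reporter signal, scaled so untreated is 0 and the glycosylation-blocking control 100, at or above a set limit in every replicate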;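 also: luciferase carries N-glycosylation sites so blocking glycosylation raises the light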
Vif inh: HIV Vif self-association inhibitors, primary screen, imaging, HEK293T, single point; inhibition, % at 7.49 µM; 340,000 tested, 0.35% active; HEK293T cells, Vif self-association by quenched fluorescence, 24 h; in the data active = inhibition above about 50%, passing the limit was not always enough
CAL PDZ FP-2: CAL PDZ peptide-binding inhibitors, primary screen, biochemical, fluorescence polarization, Cer-tagged CAL PDZ, HTS. purified CAL PDZ, TMR-peptide fluorescence polarization, 1 h. inhibition, % at 20 µM. 330,000 tested, 0.02% active. AID 504414, 2011;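 active = highest replicate inhibition of at least 40%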
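Material: tagged CAL PDZ protein CerCALP, purified; buffer or medium: sodium phosphate/NaCl buffer pH 7.4 with TCEP, IgG, Thesit; also added: fluorescent TMR peptide probe; schedule: 1 h incubation at room temperature before polarization reading; technique: fluorescence polarization from S- and P-plane intensities, G-factor corrected; control set: unlabelled peptide and DMSO controls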
PvdQ acylase: P. aeruginosa PvdQ acylase inhibitors, primary screen, biochemical, fluorescence, plate reader and imaging, single point; PvdQ acylase [Pseudomonas aeruginosa LESB58]; purified PvdQ acylase; inhibition, % at 10 µM; 340,000 tested, 0.063% active; AID 488965, 2010; in the data active = inhibition above about 30%, passing the limit was not always enough
Hits are given with their value; . = inactive; / = not tested or not shown; + = active, no number. In the library only some 1.4% were active in any assay of this set; here they are far more common.

SMILES	CDK5 p35 inh	CAL PDZ FP-1	N-glyco inh	Vif inh	CAL PDZ FP-2	PvdQ acylase
Cc1ccc(-n2c(Cc3cccn3C)nnc2SCC(=O)NCc2ccco2)cc1	.	.	.	.	.	.
C#CC(=O)CC1(CN(Cc2ccccc2)C(=O)OC(C)(C)C)CCCCC1	.	.	.	/	.	.
CSc1n[nH]c(NC2=CC(=O)CCC2)n1	.	.	.	59.3	.	.
Cc1cc(C(=O)N2CCN(c3ccc([N+](=O)[O-])cc3)CC2)co1	.	/	.	86	.	.
CN(C(=O)COC(=O)c1ccc(F)c(S(=O)(=O)N2CCOCC2)c1)C1CCS(=O)(=O)C1 (stereo unspecified)	.	.	.	.	.	.
Cc1nn(-c2ccccc2)nc1CNC(=O)C(C)Cc1ccccc1 (stereo unspecified)	.	.	.	.	.	.
CN(c1ccccc1)S(=O)(=O)c1cccc(NC(=O)c2ccc(Cl)c([N+](=O)[O-])c2)c1	.	.	.	.	.	.
OCCC1CN(Cc2ccc3cc(Cl)ccc3n2)CCN1Cc1ccsc1 (stereo unspecified)	.	72	.	.	.	.
CC/C(=N\NS(=O)(=O)c1ccc(C)cc1)c1ccco1	.	36	.	.	/	.
Cc1ccc2cc3c(N)c(C(=O)N4CCOCC4)sc3nc2c1	.	53	.	.	.	.
COCCN1C[C@@H](CO)O[C@@H](n2cnc3c(N4CCN(CCO)CC4)ncnc32)C1	/	/	.	/	/	/
COc1ccc(CN2CCNC(=O)C2CC(=O)N(C)CCC2CCOCC2)cc1OC (stereo unspecified)	.	93.1	.	.	.	.
COc1ccc(OCc2cnc(Cl)s2)cc1	.	.	.	54.5	.	.
O=C(NCc1ccc(Cl)c(Cl)c1)C1CCCC1	/	/	.	.	/	/
CCCCCCC(=O)Oc1cccc(N2C(=O)C3CCCCC3C2=O)c1 (stereo unspecified)	.	79	.	.	.	.
CC(=O)c1ccccc1C(=O)N1CCCC(CNC(=O)c2ccc(F)cc2)C1 (stereo unspecified)	/	/	.	/	/	/
CN(C)CCNc1ccc(CO)c2sc3ccc(O)cc3c(=O)c12	.	.	.	.	.	.
COc1ccc(C(=O)COC(=O)c2sccc2C)cc1OC	.	.	.	.	.	.
CCn1cc(CN2CCCC(C(=O)Nc3cccc(-c4cc5ccccc5[nH]4)c3)C2)c(C)n1 (stereo unspecified)	.	.	.	53.2	.	.
CCC(=O)Nc1ccc(S(=O)(=O)NCc2ccco2)cc1	.	.	.	.	144	.
Cn1nnnc1SCC(=O)Nc1nn(-c2ccccc2)nc1C(N)=O	.	55	.	.	.	.
CC(C)Cn1c(=O)c2c(nc3n2CC(C)CN3Cc2ccccc2)n(C)c1=O (stereo unspecified)	.	.	.	.	.	.
CC1CCCN(C(=O)c2ccc(COc3ccccc3Br)cc2)C1 (stereo unspecified)	.	40	.	/	.	.
COc1cccc(N2CCN(S(=O)(=O)c3cc4c(cc3C)N(C)CCO4)CC2)c1	.	/	.	76	.	.
COc1ccc(CNC(=O)CN2C(=O)CSc3ccc(S(=O)(=O)N4CCOCC4)cc32)c(OC)c1	.	.	.	.	.	.
SMILES	CDK5 p35 inh	CAL PDZ FP-1	N-glyco inh	Vif inh	CAL PDZ FP-2	PvdQ acylase
CCOc1ccc(S(=O)(=O)Nc2nc3ccccc3nc2Nc2ccc(N3CCOCC3)cc2)cc1	.	.	.	.	.	.
CCOc1ccc(-n2c(C)c(C(C)=O)c3cc(OCC(N)=O)ccc32)cc1	.	.	.	.	.	.
COc1ccc(OC)c(NC(=O)N2CCCC(C(=O)c3ccccc3OC)C2)c1 (stereo unspecified)	.	77	.	.	.	.
COc1ccc(S(=O)(=O)N2CCOCC2)cc1NC(=O)c1cc2ccccc2o1	.	.	.	.	.	.
O=C(COC(=O)Cc1ccc(Cl)cc1)NCc1ccc(Cl)cc1	/	/	.	/	/	/
NC(=O)[C@@H]1CC2(CC(c3cccc(NC(=O)[C@H]4CCC(=O)N4)c3)=NO2)CN1C(=O)COc1ccc(Cl)cc1 (stereo partly specified)	.	.	.	/	.	.
Cc1ccccc1Oc1nc2c(C)cccn2c(=O)c1/C=C(\C#N)C(=O)Nc1c(C)n(C)n(-c2ccccc2)c1=O	.	.	.	124	.	.
CC(C)(C)c1ccc(C(=O)NCCCNC(=O)c2ccco2)cc1	.	.	.	.	.	.
O=[N+]([O-])c1ccc(NN=Cc2ccccc2O)nc1	.	42.0	.	.	.	.
CC(C)N(C(=O)CSc1ccc(S(=O)(=O)N2CCCCC2)cn1)c1ccccc1	.	.	.	.	.	.
CCOc1ccccc1CNC(=O)CN1C(=O)CSc2ccc(S(=O)(=O)N3CCOCC3)cc21	.	+	.	.	.	.
CCN(CC(=O)Nc1cccc(OC)c1)CC(=O)Nc1ccc(C)cc1Cl	.	66.4	.	.	/	.
CCc1cc(=O)oc2c3c(cc(OCC(=O)NC4CC4)c12)OC(C)(C)CC3	.	.	.	.	.	.
NC(=O)c1nsc(C(=O)N(c2ccc3c(c2)OCCO3)C(C(=O)NCC2CCCO2)c2ccc(F)cc2)c1N (stereo unspecified)	.	.	.	.	.	.
CCN(CC)C(=O)Cn1cc([N+](=O)[O-])cc1[N+](=O)[O-]	.	.	.	.	.	.
N#Cc1cccc(C(=O)Nc2ccc(S(=O)(=O)Nc3nccs3)cc2)c1	.	.	.	65.9	.	.
CC12CCC(=O)N1C(C(=O)N1CCN(S(=O)(=O)c3ccc(Br)cc3Cl)CC1)CS2 (stereo unspecified)	.	.	.	.	.	.
COc1ccc(C2=Nn3c(nnc3-c3ccco3)SC2)cc1	.	.	25.3	.	.	.
O=C(CCNC(=O)c1ccc(Br)cc1)NNC(=O)COc1ccccc1F	.	.	.	.	.	.
